Reference: ChEMBL document CHEMBL1777714, “Optimization of triazoles as novel and potent nonphlorizin SGLT2 inhibitors” (Bioorg Med Chem Lett, 2011)
≈ marks a conversion by molar mass, not a printed value.

Experiments:
[1] = Solubility of the compound in phosphate buffered saline; type: physicochemical
Procedure, shortened: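 Solubility measured in PBS buffer, reported in µg/mL.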

Rattus norvegicus [2] = test: AUC (0 to 24 hrs) in rat at 100 mg/kg, sc; type: ADME, organism-based, Plasma; set-up: time < 24 hr, dose 100 mg/kg, route subcutaneous; conditions: in vivo
[3] = Tmax in rat at 100 mg/kg, sc; type: ADME, organism-based; set-up: dose 100 mg/kg, route subcutaneous; conditions: in vivo
[4] = Cmax in rat at 100 mg/kg, sc; type: ADME, organism-based; set-up: dose 100 mg/kg, route subcutaneous; conditions: in vivo
[5] = Cmax in rat at 70 mg/kg, sc; type: ADME, organism-based; set-up: dose 70 mg/kg, route subcutaneous; conditions: in vivo
Rattus norvegicus [6] = test: AUC (0 to 24 hrs) in rat at 70 mg/kg, sc; type: ADME, organism-based, Plasma; set-up: time < 24 hr, dose 70 mg/kg, route subcutaneous; conditions: in vivo
[7] = Tmax in rat at 70 mg/kg, sc; type: ADME, organism-based; set-up: dose 70 mg/kg, route subcutaneous; conditions: in vivo

solubility [1] [µg/mL]	further results	SMILES
1.6 (≈ 3 µM)	–	O=C1COc2c(Cl)cc(Cl)cc2N1Cc1nnc(CCc2ccc(Cl)cc2)n1CCC(F)(F)F
2.2 (≈ 4.25 µM)	–	O=C1COc2c(cc(Cl)cc2[N+](=O)[O-])N1Cc1nnc(-c2ccc(Cl)cn2)n1CCC(F)(F)F
1 (≈ 2.16 µM)	–	CCCn1c(CN2C(=O)COc3c2cc(Cl)cc3[N+](=O)[O-])nnc1-c1ccc(Cl)cn1
2 (≈ 4.52 µM)	–	CCCn1c(CN2C(=O)COc3c2cc(C)cc3[N+](=O)[O-])nnc1-c1ccc(Cl)cn1
1.1 (≈ 2.67 µM)	–	CCCn1c(CN2C(=O)COc3c(C)cc(C)cc32)nnc1-c1ccc(Cl)cn1
64 (≈ 170 µM)	AUC (Rattus norvegicus [2]): 16.2 µM·h; Tmax [3]: 8 h; Cmax [4]: 1050 nM	CCCn1c(CN2C(=O)COc3c(C)cc(C)cc32)nnc1-c1ccccn1
80 (≈ 181 µM)	–	CCCn1c(CN2C(=O)COc3c2cc(Cl)cc3[N+](=O)[O-])nnc1-c1ncccc1C
19 (≈ 45.6 µM)	–	CCCn1c(CN2C(=O)COc3c(C)cc(C)cc32)nnc1[C@@H]1C[C@H]1c1ccccc1
23 (≈ 53.4 µM)	–	CCCn1c(CN2C(=O)COc3c(C)cc(C)cc32)nnc1[C@@H]1CCc2ccccc2C1
35 (≈ 84 µM)	Cmax [5]: 3.5 µM; AUC (Rattus norvegicus [6]): 61.6 µM·h; Tmax [7]: 24 h	CCCn1c(CN2C(=O)COc3c(C)cc(C)cc32)nnc1C1Cc2ccccc2C1
